Measured values reported in ChEMBL document CHEMBL1250448, “Inhibitor hijacking of Akt activation” (Nat Chem Biol, 2009).

Legend:
[1] = molecular target: SRSF protein kinase 2 (Homo sapiens) (UniProt P78362); assay: Inhibition of SRPK2 at 1 uM in presence of 10 uM ATP by Select Screen kinase assay relative to untreated control
How it was run: (§1)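 Commercial SelectScreen profiling panel of 220 purified kinases. Each kinase was tested at a single inhibitor concentration of 1 μM, and activity was expressed as percent inhibition.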

[2] = molecular target: Dual specificity mitogen-activated protein kinase kinase 2 (Homo sapiens) (UniProt P36507); assay: Inhibition of MAP2K2 at 1 uM in presence of 100 uM ATP by Select Screen kinase assay relative to untreated control
How it was run: (§2)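 Single-concentration profiling at 1 μM against a panel of 220 purified kinases, run as an outsourced SelectScreen kinase profiling service. Activity is expressed as percent inhibition.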

[3] = molecular target: Angiopoietin-1 receptor (Homo sapiens) (UniProt Q02763); assay: Inhibition of TEK at 1 uM in presence of 10 uM ATP by Select Screen kinase assay relative to untreated control; how it was run: as §1
Chain of Angiopoietin-1 receptor (Homo sapiens) (Q02763 whole entry): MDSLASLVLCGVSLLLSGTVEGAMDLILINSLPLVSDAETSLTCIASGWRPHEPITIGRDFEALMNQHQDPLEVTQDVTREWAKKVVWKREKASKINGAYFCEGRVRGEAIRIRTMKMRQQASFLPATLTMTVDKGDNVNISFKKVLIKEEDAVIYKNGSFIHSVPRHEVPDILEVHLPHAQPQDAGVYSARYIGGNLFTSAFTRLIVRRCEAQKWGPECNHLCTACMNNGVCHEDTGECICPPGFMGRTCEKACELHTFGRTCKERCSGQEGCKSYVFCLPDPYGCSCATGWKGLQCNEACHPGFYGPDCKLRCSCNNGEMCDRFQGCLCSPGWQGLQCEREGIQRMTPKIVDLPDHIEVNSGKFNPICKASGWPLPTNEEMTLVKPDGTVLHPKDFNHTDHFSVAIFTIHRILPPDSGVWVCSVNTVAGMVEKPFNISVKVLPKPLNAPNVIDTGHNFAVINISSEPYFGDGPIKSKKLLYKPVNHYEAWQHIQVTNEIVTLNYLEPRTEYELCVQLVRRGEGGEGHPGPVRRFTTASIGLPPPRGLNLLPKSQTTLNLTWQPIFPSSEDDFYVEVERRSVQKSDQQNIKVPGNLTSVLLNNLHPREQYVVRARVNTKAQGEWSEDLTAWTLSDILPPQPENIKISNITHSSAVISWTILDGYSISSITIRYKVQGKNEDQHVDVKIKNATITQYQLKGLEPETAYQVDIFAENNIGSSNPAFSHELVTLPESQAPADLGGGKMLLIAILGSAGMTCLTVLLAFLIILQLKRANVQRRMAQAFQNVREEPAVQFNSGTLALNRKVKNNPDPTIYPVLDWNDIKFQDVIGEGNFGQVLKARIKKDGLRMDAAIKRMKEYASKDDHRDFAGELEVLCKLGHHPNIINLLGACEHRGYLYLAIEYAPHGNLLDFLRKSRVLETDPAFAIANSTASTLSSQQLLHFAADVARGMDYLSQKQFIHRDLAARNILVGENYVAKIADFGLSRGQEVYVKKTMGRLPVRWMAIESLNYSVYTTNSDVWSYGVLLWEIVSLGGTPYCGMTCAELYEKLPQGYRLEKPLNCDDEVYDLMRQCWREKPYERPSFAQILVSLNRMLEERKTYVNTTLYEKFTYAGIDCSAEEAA

[4] = molecular target: Insulin receptor-related protein (Homo sapiens) (UniProt P14616); assay: Inhibition of INSRR at 1 uM in presence of 100 uM ATP by Select Screen kinase assay relative to untreated control; how it was run: as §2
Chain of Insulin receptor-related protein (Homo sapiens) (P14616 27-742 limits assumed): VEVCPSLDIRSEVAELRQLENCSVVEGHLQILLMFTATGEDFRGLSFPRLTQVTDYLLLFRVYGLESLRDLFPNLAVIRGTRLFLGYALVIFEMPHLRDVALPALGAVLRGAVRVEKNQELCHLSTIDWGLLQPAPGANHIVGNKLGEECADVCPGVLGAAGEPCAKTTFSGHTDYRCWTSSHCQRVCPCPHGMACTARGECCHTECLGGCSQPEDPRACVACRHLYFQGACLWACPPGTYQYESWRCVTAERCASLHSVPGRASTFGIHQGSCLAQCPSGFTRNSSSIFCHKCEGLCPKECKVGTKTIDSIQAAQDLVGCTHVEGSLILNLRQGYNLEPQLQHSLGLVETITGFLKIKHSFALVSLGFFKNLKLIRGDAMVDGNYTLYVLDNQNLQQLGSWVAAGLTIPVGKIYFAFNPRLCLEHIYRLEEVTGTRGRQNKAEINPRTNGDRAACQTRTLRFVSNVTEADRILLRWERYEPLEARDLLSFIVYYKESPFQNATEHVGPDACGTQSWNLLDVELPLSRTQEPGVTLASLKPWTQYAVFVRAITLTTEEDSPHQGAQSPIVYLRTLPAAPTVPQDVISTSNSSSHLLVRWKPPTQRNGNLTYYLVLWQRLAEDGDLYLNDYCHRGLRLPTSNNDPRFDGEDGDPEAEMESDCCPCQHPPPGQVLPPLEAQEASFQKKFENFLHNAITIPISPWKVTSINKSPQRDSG
Chain of Insulin receptor-related protein (Homo sapiens) (P14616 747-1297 limits assumed): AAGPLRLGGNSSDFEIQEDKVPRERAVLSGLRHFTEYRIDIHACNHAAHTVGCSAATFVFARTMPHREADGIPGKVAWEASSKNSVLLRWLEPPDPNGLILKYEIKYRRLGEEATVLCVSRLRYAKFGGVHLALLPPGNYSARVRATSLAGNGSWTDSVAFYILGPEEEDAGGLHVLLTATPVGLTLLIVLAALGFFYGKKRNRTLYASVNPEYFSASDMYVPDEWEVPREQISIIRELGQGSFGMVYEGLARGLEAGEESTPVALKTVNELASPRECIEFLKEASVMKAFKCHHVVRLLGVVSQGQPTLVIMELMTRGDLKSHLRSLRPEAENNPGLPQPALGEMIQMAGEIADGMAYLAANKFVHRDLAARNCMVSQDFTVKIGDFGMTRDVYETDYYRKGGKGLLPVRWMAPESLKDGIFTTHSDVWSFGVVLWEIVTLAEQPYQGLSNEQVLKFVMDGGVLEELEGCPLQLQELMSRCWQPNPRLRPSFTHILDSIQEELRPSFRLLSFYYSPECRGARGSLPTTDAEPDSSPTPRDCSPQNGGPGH

[5] = molecular target: T1, Megakaryocyte-associated tyrosine-protein kinase (Homo sapiens) (UniProt P42679); assay: Inhibition of MATK at 1 uM in presence of 10 uM ATP by Select Screen kinase assay relative to untreated control; how it was run: as §2
T1 sequence (whole entry): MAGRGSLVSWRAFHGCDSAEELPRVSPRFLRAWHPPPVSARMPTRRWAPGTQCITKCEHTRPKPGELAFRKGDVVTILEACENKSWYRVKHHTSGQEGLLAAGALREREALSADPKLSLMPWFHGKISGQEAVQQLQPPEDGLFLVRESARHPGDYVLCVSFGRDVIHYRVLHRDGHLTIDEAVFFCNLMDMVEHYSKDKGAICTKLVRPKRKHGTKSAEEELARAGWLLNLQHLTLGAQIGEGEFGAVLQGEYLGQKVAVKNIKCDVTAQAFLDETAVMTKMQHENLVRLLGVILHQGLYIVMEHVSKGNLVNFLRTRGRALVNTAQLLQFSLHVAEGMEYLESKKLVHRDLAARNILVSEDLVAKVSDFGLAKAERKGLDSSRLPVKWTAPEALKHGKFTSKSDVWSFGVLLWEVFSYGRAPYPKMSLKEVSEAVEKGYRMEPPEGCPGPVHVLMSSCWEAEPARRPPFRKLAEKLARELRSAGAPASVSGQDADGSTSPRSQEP

[6] = molecular target: T2, Phosphorylase b kinase gamma catalytic chain, liver/testis isoform (Homo sapiens) (UniProt P15735); assay: Inhibition of PHKG2 at 1 uM in presence of 10 uM ATP by Select Screen kinase assay relative to untreated control; how it was run: as §1
T2 sequence (whole entry): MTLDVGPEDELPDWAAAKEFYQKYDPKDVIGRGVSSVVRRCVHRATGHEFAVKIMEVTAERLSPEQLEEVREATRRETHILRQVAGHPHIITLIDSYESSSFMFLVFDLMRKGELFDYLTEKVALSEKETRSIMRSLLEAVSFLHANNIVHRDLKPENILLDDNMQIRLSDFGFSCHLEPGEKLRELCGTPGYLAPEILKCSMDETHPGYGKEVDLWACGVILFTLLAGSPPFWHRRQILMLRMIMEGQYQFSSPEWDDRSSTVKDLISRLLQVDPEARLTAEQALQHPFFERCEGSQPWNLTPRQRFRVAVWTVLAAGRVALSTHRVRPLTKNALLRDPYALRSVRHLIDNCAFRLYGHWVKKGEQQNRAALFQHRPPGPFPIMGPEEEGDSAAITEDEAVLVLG

[7] = test system: Hepatocyte growth factor receptor (Homo sapiens), P08581 [M1250T]; assay: Inhibition of MET M1250T mutant at 1 uM in presence of 10 uM ATP by Select Screen kinase assay relative to untreated control; how it was run: as §2
[8] = molecular target: Protein-tyrosine kinase 6 (Homo sapiens) (UniProt Q13882); assay: Inhibition of PTK6 at 1 uM in presence of 10 uM ATP by Select Screen kinase assay relative to untreated control; how it was run: as §1
Chain of Protein-tyrosine kinase 6 (Homo sapiens) (Q13882 whole entry, looked up): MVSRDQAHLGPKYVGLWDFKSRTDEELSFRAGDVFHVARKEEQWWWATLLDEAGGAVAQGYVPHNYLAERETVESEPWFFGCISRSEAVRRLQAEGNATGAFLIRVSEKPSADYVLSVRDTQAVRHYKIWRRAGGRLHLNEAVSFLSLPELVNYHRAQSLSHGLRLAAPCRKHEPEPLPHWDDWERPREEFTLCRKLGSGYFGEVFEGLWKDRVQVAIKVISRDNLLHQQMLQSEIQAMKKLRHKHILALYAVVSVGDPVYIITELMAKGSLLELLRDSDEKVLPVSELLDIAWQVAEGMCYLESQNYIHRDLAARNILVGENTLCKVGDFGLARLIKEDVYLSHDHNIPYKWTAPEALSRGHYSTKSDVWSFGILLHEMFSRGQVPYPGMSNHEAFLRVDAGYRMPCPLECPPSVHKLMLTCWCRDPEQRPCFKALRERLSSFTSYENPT

[9] = molecular target: Protein kinase C beta type (Homo sapiens) (UniProt P05771); assay: Inhibition of PRKCB2 at 1 uM in presence of 10 uM ATP by Select Screen kinase assay relative to untreated control; how it was run: as §1
Chain of Protein kinase C beta type (Homo sapiens) (P05771 2-671 limits assumed): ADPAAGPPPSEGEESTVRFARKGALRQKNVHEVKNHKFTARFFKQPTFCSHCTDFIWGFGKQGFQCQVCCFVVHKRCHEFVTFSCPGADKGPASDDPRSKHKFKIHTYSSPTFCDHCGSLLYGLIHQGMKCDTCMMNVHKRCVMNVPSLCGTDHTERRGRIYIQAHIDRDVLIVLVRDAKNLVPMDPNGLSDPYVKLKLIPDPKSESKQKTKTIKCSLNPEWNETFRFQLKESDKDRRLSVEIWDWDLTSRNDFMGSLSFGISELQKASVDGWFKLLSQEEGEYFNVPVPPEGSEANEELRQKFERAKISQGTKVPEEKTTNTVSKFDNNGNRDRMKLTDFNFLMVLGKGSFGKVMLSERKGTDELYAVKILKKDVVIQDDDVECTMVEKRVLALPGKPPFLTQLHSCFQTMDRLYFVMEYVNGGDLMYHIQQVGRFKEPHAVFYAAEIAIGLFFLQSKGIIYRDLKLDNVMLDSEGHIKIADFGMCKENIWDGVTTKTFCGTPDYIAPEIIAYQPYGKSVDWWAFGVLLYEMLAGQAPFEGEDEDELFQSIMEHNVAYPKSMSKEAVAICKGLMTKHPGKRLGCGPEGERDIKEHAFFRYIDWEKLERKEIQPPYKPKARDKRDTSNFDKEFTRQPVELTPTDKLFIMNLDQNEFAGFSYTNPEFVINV

[10] = molecular target: Serine/threonine-protein kinase PAK 2 (Homo sapiens) (UniProt Q13177); assay: Inhibition of PAK2 at 1 uM in presence of 10 uM ATP by Select Screen kinase assay relative to untreated control; how it was run: as §1
Chain of Serine/threonine-protein kinase PAK 2 (Homo sapiens) (Q13177 whole entry): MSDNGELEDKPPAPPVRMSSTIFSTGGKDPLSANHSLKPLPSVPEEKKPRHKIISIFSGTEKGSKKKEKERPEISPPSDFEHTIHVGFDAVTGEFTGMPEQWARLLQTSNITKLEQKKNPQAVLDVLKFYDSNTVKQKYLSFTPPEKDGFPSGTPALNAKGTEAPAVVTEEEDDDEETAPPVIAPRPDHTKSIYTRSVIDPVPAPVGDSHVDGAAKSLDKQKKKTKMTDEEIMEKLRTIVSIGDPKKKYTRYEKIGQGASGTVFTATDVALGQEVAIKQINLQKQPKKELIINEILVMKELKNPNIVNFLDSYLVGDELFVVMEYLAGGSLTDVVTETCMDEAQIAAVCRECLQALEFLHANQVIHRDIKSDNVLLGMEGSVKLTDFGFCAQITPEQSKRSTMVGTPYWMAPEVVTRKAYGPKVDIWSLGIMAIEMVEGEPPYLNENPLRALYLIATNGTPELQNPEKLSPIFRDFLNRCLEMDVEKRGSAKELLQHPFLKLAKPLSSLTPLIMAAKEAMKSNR

[11] = molecular target: T3, Inhibitor of nuclear factor kappa-B kinase subunit beta (Homo sapiens) (UniProt O14920); assay: Inhibition of IKBKB at 1 uM in presence of 10 uM ATP by Select Screen kinase assay relative to untreated control; how it was run: as §2
T3 sequence (whole entry): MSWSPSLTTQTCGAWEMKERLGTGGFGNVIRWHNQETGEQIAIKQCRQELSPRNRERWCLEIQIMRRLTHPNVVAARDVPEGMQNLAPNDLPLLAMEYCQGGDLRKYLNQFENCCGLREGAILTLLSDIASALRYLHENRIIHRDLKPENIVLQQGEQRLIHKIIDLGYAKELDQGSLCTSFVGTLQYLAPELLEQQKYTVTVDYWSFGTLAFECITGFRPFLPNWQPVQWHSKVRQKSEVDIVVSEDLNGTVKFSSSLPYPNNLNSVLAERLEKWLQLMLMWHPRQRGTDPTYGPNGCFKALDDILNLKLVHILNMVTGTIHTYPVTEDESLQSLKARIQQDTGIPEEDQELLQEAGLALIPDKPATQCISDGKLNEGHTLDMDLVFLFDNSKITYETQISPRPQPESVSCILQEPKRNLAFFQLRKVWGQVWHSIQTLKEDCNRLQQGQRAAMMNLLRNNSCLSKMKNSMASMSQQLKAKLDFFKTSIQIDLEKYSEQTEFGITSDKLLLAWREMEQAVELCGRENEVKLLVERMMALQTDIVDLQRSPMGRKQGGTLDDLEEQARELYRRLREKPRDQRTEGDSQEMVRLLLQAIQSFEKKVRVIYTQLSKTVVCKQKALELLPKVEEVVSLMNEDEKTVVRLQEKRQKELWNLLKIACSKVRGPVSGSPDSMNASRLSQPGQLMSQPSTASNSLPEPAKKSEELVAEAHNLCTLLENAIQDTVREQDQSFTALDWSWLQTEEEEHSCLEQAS

[12] = molecular target: Tyrosine-protein kinase HCK (Homo sapiens) (UniProt P08631); assay: Inhibition of HCK at 1 uM in presence of 10 uM ATP by Select Screen kinase assay relative to untreated control; how it was run: as §2
[13] = molecular target: Serine/threonine-protein kinase PAK 5 (Homo sapiens) (UniProt Q9P286); assay: Inhibition of PAK7 at 1 uM in presence of 10 uM ATP by Select Screen kinase assay relative to untreated control; how it was run: as §1
[14] = molecular target: Platelet-derived growth factor receptor alpha (Homo sapiens) (UniProt P16234); assay: Inhibition of PDGFRalpha at 1 uM in presence of 100 uM ATP by Select Screen kinase assay relative to untreated control; how it was run: as §1

Chain of SRSF protein kinase 2 (Homo sapiens) (P78362 whole entry, looked up): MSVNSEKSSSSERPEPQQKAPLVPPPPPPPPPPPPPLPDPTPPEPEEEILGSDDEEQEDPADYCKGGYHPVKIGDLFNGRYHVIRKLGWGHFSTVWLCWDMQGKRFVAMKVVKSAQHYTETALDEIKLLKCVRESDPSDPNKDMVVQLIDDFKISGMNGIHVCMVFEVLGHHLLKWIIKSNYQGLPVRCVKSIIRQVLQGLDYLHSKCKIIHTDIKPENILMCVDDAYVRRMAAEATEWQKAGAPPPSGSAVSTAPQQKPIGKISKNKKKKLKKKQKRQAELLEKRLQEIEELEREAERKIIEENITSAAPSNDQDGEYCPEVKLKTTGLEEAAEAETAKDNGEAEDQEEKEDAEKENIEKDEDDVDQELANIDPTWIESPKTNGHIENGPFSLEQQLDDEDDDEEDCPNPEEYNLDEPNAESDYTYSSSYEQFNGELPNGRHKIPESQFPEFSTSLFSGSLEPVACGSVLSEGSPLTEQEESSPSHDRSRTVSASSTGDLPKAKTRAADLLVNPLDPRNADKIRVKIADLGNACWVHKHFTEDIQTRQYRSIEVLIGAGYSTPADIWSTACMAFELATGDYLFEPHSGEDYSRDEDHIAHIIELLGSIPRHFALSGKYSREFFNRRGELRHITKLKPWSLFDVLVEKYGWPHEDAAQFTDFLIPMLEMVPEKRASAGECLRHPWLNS

| inhibition [1] [%] | inhibition [2] [%] | inhibition [3] [%] | inhibition [4] [%] | inhibition [5] [%] | inhibition [6] [%] | inhibition [7] [%] | inhibition [8] [%] | inhibition [9] [%] | inhibition [10] [%] | inhibition [11] [%] | inhibition [12] [%] | inhibition [13] [%] | inhibition [14] [%] | Compound |
| --- | --- | --- | --- | --- | --- | --- | --- | --- | --- | --- | --- | --- | --- | --- |
| 4 | 21 | 12 | 8 | -1 | 4 | 3 | 2 | 32 | 9 | 2 | 15 | 1 | 3 | COc1ccccc1N1CCN(c2ncnc3[nH]nc(Br)c23)CC1 |
| 5 | 69 | 11 | 12 | 3 | 28 | 11 | 9 | 35 | 5 | 6 | 9 | 25 | 93 | O=C(NCCCNc1nc(Nc2cccc(NC(=O)N3CCCC3)c2)ncc1I)c1cccs1 |

| Compound | inhibition [1] [%] | inhibition [2] [%] | inhibition [3] [%] | inhibition [4] [%] | inhibition [5] [%] | inhibition [6] [%] | inhibition [7] [%] | inhibition [8] [%] | inhibition [9] [%] | inhibition [10] [%] | inhibition [11] [%] | inhibition [12] [%] | inhibition [13] [%] | inhibition [14] [%] |
| --- | --- | --- | --- | --- | --- | --- | --- | --- | --- | --- | --- | --- | --- | --- |
| Cc1n[nH]c2ccc(-c3cncc(OC[C@@H](N)Cc4c[nH]c5ccccc45)c3)cc12 | 39 | 42 | -1 | 1 | -10 | 11 | 5 | 0 | 68 | 55 | 11 | 8 | 25 | 1 |
